We go through 19 compounds from ChEMBL document CHEMBL1765023, “Acetyl analogs of combretastatin A-4: synthesis and biological studies” (Bioorg Med Chem, 2011).

≈ marks a conversion by molar mass, not a printed value.

In one data set the test system is B16. Briefly: Cytotoxicity against mouse B16 cells by MTT assay. The data set is classed as functional, cell-based.
The test system of the next data set is L1210. In words: Cytotoxicity against mouse L1210 cells by MTT assay. The data set is classed as functional, cell-based.
Data set [1] is described as follows: Induction of microtubule depolymerization in […] cells for 18 hrs by indirect immunofluorescence microscopic analysis. The data set is classed as cell-based. In a few lines: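 Uses A-10 cells, a non-transformed line that arrests in interphase under microtubule-targeting agents. Cells were treated for 18 h and interphase microtubules were visualized by indirect immunofluorescence microscopy, with vehicle-treated controls. Depolymerization was screened at concentrations below 30 µM. For EC50, a range of concentrations was tested, and EC50 is the concentration causing 50% loss of cellular microtubules by microscopy.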

Data set [2] can be described thus: Ratio of EC50 for microtubule depolymerization in […] cells to IC50 for human MDA-MB-435 cells.
A short description of data set [3]: Solubility of the compound in water by multiscreen solubility. In kind it is physicochemical. The essentials:
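Aqueous solubility was measured with a modified Multiscreen Solubility filter-plate protocol. The assay ceiling is 500 µM, and two independent experiments were run.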

Data set [4] concerns Mus musculus. In words: Toxicity in DBA2 mouse assessed as change in color, weight and size in kidney at 75 mg/kg, ip QD administered on alternate days for 17 days measured on day 23 relative to control. The note with it: in vivo, 408 h. The data set is classed as organism-based. Further details: dose 75 mg/kg, route intraperitoneal. In a few lines: (§1)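 Healthy female DBA2 mice, 5–7 weeks old, five per group, received 75 mg/kg ip on days 1, 5, 9, 13 and 17. Vehicle was PET (PEG400/ethanol/Tween 80, 6:3:1), 5% glucose and DMSO, with final ethanol 15% and DMSO 10%. Controls received 100 µL vehicle. Body weight was measured every other day. At sacrifice on day 23, blood counts (hematocrit, WBC, granulocytes, platelets) and liver, kidney and spleen appearance and weight were assessed.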

The test system of data set [5] is Mus musculus. In words: Toxicity in DBA2 mouse assessed as change in color, weight and size in liver at 75 mg/kg, ip QD administered on alternate days for 17 days measured on day 23 relative to control. The note with it: in vivo, 408 h. In kind it is organism-based. Further details: dose 75 mg/kg, route intraperitoneal. In a few lines:
as §1

Data set [6] has as its system Mus musculus. In words: Toxicity in DBA2 mouse assessed as change in white blood count at 75 mg/kg, ip QD administered on alternate days for 17 days measured on day 23 relative to control. On the set-up: dose 75 mg/kg, route intraperitoneal. The note with it: in vivo, 408 h. In kind it is organism-based. In a few lines:
as §1

The subject of data set [7] is Mus musculus. In words: Toxicity in DBA2 mouse assessed as change in color, weight and size in spleen at 75 mg/kg, ip QD administered on alternate days for 17 days measured on day 23 relative to control. Further details: dose 75 mg/kg, route intraperitoneal. The settings on record: in vivo, 408 h. In kind it is organism-based. The essentials:
as §1

Data set [8] has as its system Mus musculus. In words: Toxicity in DBA2 mouse assessed as change in platelet count at 75 mg/kg, ip QD administered on alternate days for 17 days measured on day 23 relative to control. On the set-up: dose 75 mg/kg, route intraperitoneal. The data set is classed as organism-based. The note with it: in vivo, 408 h. The essentials: as §1
Data set [9] has as its system Mus musculus. Briefly: Toxicity in DBA2 mouse assessed as change in body weight at 75 mg/kg, ip QD administered on alternate days for 17 days measured on day 23 relative to control. The data set is classed as organism-based. Further details: dose 75 mg/kg, route intraperitoneal. The settings on record: in vivo, 408 h. In a few lines:
as §1

Data set [10] deals with Mus musculus. Briefly: Toxicity in DBA2 mouse assessed as change in hematocrit at 75 mg/kg, ip QD administered on alternate days for 17 days measured on day 23 relative to control. The settings on record: in vivo, 408 h. Further details: dose 75 mg/kg, route intraperitoneal. In kind it is organism-based. The essentials: as §1
The test system of data set [11] is Mus musculus. Briefly: Toxicity in DBA2 mouse assessed as change in granulocyte count at 75 mg/kg, ip QD administered on alternate days for 17 days measured on day 23 relative to control. On the set-up: dose 75 mg/kg, route intraperitoneal. The data set is classed as organism-based. The settings on record: in vivo, 408 h. The essentials: as §1

Regarding `COc1ccc(OC)c(/C=C(/C(C)=O)c2cc(OC)c(OC)c(OC)c2)c1`, the IC50 with B16 came out at 4 µM; with L1210, 3.7 µM.

Regarding `COc1ccc(/C=C(/C(C)=O)c2cc(OC)c(OC)c(OC)c2)cc1OC`, the IC50 in the data set on B16 came to 42 µM; in the data set on L1210, 37 µM.

With `COc1cc(OC)c(/C=C(/C(C)=O)c2cc(OC)c(OC)c(OC)c2)c(OC)c1`, the IC50 in the data set with B16 was > 100 µM; in the data set on L1210 it was 3.7 µM.

`COc1cc(/C=C(/C(C)=O)c2cc(OC)c(OC)c(OC)c2)cc(OC)c1OC`: the 50% inhibitory concentration (IC50) was found to be 23 µM in the data set with B16 and 7.2 µM with L1210.

In the case of `COc1ccc(/C=C(/C(C)=O)c2cc(OC)c(OC)c(OC)c2)cc1O[Si](C)(C)C(C)(C)C`, the half-inhibitory concentration (IC50) with B16 worked out at 5.1 µM; in the data set with L1210 it was 0.18 µM.

On to `COc1cc(/C(=C\c2ccc([N+](=O)[O-])cc2)C(C)=O)cc(OC)c1OC`, for which the 50% inhibitory concentration (IC50) in the data set with B16 and in the data set on L1210 was 18 µM in each case.

As for `COc1cc(/C(=C\c2cccc([N+](=O)[O-])c2)C(C)=O)cc(OC)c1OC`, the IC50 stood at 3.8 µM in the data set on B16 and 3.3 µM in the data set on L1210.

For `COc1cc(/C(=C\c2ccc(Cl)cc2)C(C)=O)cc(OC)c1OC`, the results for the IC50 in the data set on B16 and in the data set with L1210 were 7.4 µM and 5 µM, respectively.

`COc1cc(/C(=C\c2cccc(Br)c2)C(C)=O)cc(OC)c1OC`: the IC50 is 39 µM in the data set with B16 and 35 µM in the data set on L1210.

Take `COc1cc(/C(=C\c2ccc(Br)cc2)C(C)=O)cc(OC)c1OC`: the IC50 in the data set on B16 amounted to 19 µM; with L1210 it was 4 µM.

For the compound `COc1cc(/C(=C\c2ccc(C#N)cc2)C(C)=O)cc(OC)c1OC`, the IC50 came to 29 µM in the data set on B16 and 8 µM with L1210.

As to `COc1cc(/C(=C\c2ccc(F)cc2)C(C)=O)cc(OC)c1OC`, the IC50 is 65 µM in the data set on B16 and 43 µM in the data set with L1210.

For `COc1ccc(/C=C(/C(C)=O)c2cc(OC)c(OC)c(OC)c2)cc1`, the IC50 in the data set with B16 stood at 7.3 µM; with L1210 it was 0.38 µM. In addition, a half-maximal response in data set [1] (EC50) required 18.6 µM. Further, in [2], the Ratio worked out at 53. The compound further had a solubility in [3] of 319 µM (≈ 109 µg/mL).

On to `COc1ccccc1/C=C(/C(C)=O)c1cc(OC)c(OC)c(OC)c1`, for which the IC50 turned out to be 41 µM in the data set with B16 and 40 µM in the data set with L1210.

For `COc1cccc(/C=C(/C(C)=O)c2cc(OC)c(OC)c(OC)c2)c1`, the IC50 came to 31 µM in the data set on B16 and 39 µM with L1210.

In the case of `COc1cc(/C(=C\c2ccc(C)cc2)C(C)=O)cc(OC)c1OC`, the IC50 was 2.9 µM in the data set on B16 and 0.36 µM in the data set with L1210. The Activity result in the data set on Mus musculus [4], in the data set on Mus musculus [5], in the data set with Mus musculus [6], in the data set on Mus musculus [7], in the data set with Mus musculus [8] and in the data set with Mus musculus [9] was “Non-toxic” each time. The Activity entry in the data set with Mus musculus [10] and with Mus musculus [11] was “Non-toxic” each time. In data set [1], this compound registered an EC50 of 5.6 µM. Further, in data set [2], the Ratio stood at 59. This compound also came in with a solubility in data set [3] of 443 µM (≈ 145 µg/mL).

Consider `COc1cc(/C(=C\c2ccccc2)C(C)=O)cc(OC)c1OC`, for which the IC50 in the data set with B16 was found to be 25 µM; with L1210, 5.4 µM.

As for `COc1cc(/C(=C\c2ccc(Cl)c(Cl)c2)C(C)=O)cc(OC)c1OC`, the IC50 came to 6.4 µM with B16 and 4 µM in the data set with L1210.

For the compound `COc1ccc(/C=C(/C(C)=O)c2cc(OC)c(OC)c(OC)c2)cc1[N+](=O)[O-]`, the IC50 in the data set on B16 came to 3.8 µM; with L1210, 3.1 µM.
